Measurements taken from ChEMBL document CHEMBL1147012 (Bioorg Med Chem Lett, 2006).
The source made the active and inactive calls. The rule behind the calls is not given here.

Columns and labels:
[1] = tested on: PC-3; assay: Cytotoxicity against human PC3 cell line; assay type: functional, cell-based
[2] = target: Tubulin; assay: Inhibition of microtubule polymerization; assay type: functional, Homo sapiens
How it was run: (§1)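 Microtubule polymerization assay run with a fixed, short incubation time.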

[3] = target: T1, Tubulin (Homo sapiens) (UniProt P68371+Q9H4B7+P0DPH7+P68366+Q13509+Q71U36+P04350+Q3ZCM7+P07437+P68363+Q9BQE3+Q6PEY2+Q13885+Q9BVA1+Q9BUF5); assay: Inhibition of microtubule polymerization up to 150 uM; assay type: functional; how it was run: as §1
[4] = target: T1, Tubulin (Homo sapiens); assay: Inhibition of microtubule polymerization up to 150 uM

Row | Structure (SMILES) | IC50 [1] [µM] | IC50 [2] [µM] | Activity [3] | Activity [4]
1 | COc1cc2c(c(OC)c1OC)-c1ccc(=O)c(OC)cc1[C@@H](NC(C)=O)CC2 [ISOCOLCHICINE] | 4.6 | – | – | –
2 | COc1cc2c(c(OC)c1OC)-c1ccc(=O)c(OC)cc1[C@@H](NS(=O)(=O)c1ccc([N+](=O)[O-])cc1[N+](=O)[O-])CC2 | 10.2 | 59 | – | –
3 | COc1cc2c(c(OC)c1OC)-c1ccc(OC)c(=O)cc1[C@@H](NS(=O)(=O)c1ccc([N+](=O)[O-])cc1[N+](=O)[O-])CC2 | 0.05 | 9.7 | – | –
4 | CCN[C@H]1CCc2cc(OC)c(OC)c(OC)c2-c2ccc(OC)c(=O)cc21 | 0.0176 | – | – | –
5 | COc1cc2c(c(OC)c1OC)-c1ccc(=O)c(OC)cc1[C@@H](Nc1ccc([N+](=O)[O-])cc1[N+](=O)[O-])CC2 | 5.7 | – | – | –
6 | COc1cc2c(c(OC)c1OC)-c1ccc(OC)c(=O)cc1[C@@H](/N=C(/C)S)CC2 | 0.0975 | 2.2 | – | –
7 | COc1cc2c(c(OC)c1OC)-c1ccc(OC)c(=O)cc1[C@@H](NS(=O)(=O)c1ccccc1[N+](=O)[O-])CC2 | 0.0198 | 5.6 | – | –
8 | COc1cc2c(c(OC)c1OC)-c1ccc(=O)c(OC)cc1[C@@H](/N=C(/C)S)CC2 | 1.75 | – | inactive | –
9 | COc1cc2c(c(OC)c1OC)-c1ccc(=O)c(OC)cc1[C@@H](NS(=O)(=O)c1ccccc1[N+](=O)[O-])CC2 | 0.905 | 58 | – | –
10 | COc1cc2c(c(OC)c1OC)-c1ccc(=O)c(OC)cc1[C@@H](NCC(C)=O)CC2 | 0.093 | 68 | – | –
11 | COc1cc2c(c(OC)c1OC)-c1ccc(OC)c(=O)cc1[C@@H](Nc1ccc([N+](=O)[O-])cc1[N+](=O)[O-])CC2 | 0.009 | 4.6 | – | –
12 | COc1cc2c(c(OC)c1OC)-c1ccc(OC)c(=O)cc1[C@@H](NCC(C)=O)CC2 | 0.0076 | – | – | –
13 | CCN[C@H]1CCc2cc(OC)c(OC)c(OC)c2-c2ccc(=O)c(OC)cc21 | 1.72 | – | – | inactive
